Source: PubChem BioAssay (several laboratories)
D1 allo mod: D1 CRE-luciferase signal change, two-sided – cell-based, HEK293 D1, dopamine EC30, D1 allosteric modulator project, primary screen. B-score at 10 µM. D(1A) dopamine receptor (Homo sapiens), P21728. 58,000 tested, 5.9% active. dopamine EC30 potentiation; actives deviate in either direction;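 active means luminescence count or its row- and column-corrected plate score outside the 99.7% band of the plate's sample wells, on either side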
Target sequence (P21728 whole entry, looked up): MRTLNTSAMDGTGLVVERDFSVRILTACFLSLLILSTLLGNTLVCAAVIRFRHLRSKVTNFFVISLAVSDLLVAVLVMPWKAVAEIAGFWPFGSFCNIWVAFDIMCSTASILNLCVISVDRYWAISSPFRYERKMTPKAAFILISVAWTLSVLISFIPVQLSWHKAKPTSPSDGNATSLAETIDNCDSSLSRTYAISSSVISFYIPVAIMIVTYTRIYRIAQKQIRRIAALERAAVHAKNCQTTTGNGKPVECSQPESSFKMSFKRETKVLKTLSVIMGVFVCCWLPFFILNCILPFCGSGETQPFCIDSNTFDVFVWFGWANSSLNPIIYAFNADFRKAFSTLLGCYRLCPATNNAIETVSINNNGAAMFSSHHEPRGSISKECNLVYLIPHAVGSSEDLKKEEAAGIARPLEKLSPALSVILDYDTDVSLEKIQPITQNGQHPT
HEK293 NFkB inh: inhibitors of PMA/ionomycin-induced NF-kB reporter, primary screen, antigen receptor NF-kB inhibitor project, cell-based, HEK-293 luciferase reporter, luminescence | inhibition, % at 3 µM | AID 465, 2006 | HEK-293 NF-kB luciferase reporter | 62,000 tested, 0.21% active;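 active means inhibition above the mean of all tested compounds plus 3 SD, cut at about 40% in these data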;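 further: 0% = stimulated DMSO wells and 100% = 10 µM reference inhibitor 5653914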
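Material: HEK-293 cells with stable firefly luciferase reporter driven by four HIV NF-kB elements / Also added: PMA plus ionomycin mix as NF-kB-activating stimulus / Compound dosing: 3 µM once, 0.30% DMSO / Times: 1 h pretreatment, 16 h stimulation, 37 °C / Signal: luminescence / Evaluation: per-plate % inhibition versus controls / Benchmarks: DMSO and 10 µM reference inhibitor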
hDAT+cocaine: changed hDAT dopamine uptake under cocaine IC80, either direction, primary screen, cocaine antagonist project, cell-based, LLC-PK1 hDAT, [14C]-dopamine uptake, MLSMR; Sodium-dependent dopamine transporter (Homo sapiens), Q01959; LLC-PK1 hDAT cells, [14C]-dopamine uptake with cocaine IC80; actives deviate in either direction; B-score at 10 µM; 110,000 tested, 1.3% active; AID 449768, 2010;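 active means Z score or B-score, a plate-position-corrected score, falls beyond the plate's 99.7% confidence bounds, in either direction; inactive means both scores lie inside the 99.7% bounds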;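 further: scored against the spread of the other compound wells on the same plate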
Ec RNAP inh: E. coli RNAP inhibitors, biochemical | 62,000 tested, 0.2% active | AID 559, 2006 | inhibition, %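 (tested at 10 µM)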 | E. coli RNA polymerase, fluorescence transcription assay | DNA-directed RNA polymerase subunit beta (Escherichia coli (strain K12)), P0A8V2; in the data active means inhibition above about 20%;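 further: 0% = enzyme without compound and 100% = no enzyme blank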
AP complement: alternative complement pathway inhibitors, primary screen, biochemical, ELISA, human serum, orthogonally pooled compounds; LPS-coated ELISA, C3 deposition; tested in compound mixtures; inhibition, % at 5 µM; 62,000 tested, 0.08% active;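 active means inhibition above 30% in each of the two pooled mixtures holding the compound, so the lower value exceeds 30%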;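 further: 0% = serum in Mg-EGTA without compound and 100% = EDTA serum blank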
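Test system – human serum alternative complement pathway, C3 deposition on LPS-coated wells · Buffer or medium – diluted human serum in Mg2+-EGTA GVB++ · Compound dosing – 5 µM each compound, pools of ten, 50 µM per pool · Schedule – 1 h serum-compound exposure at 37 °C · Measured by – Anti-C3 ELISA, OD 450 nm · Read-out basis – percent inhibition of C3 deposition onto LPS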
* = called active by the depositor. The sample as a whole holds a higher share of hits than the screen did.

What do the screens show for `Cc1nnc2sc(-c3csc4c3CCCC4)nn12`?
D1 allo mod: 0.99; HEK293 NFkB inh: 2; hDAT+cocaine: 3.4*; Ec RNAP inh: 5; AP complement: 16

Results for COc1cc(C)ccc1S(=O)(=O)N1CCN(C23CC4CC(CC(C4)C2)C3)CC1 ?
hDAT+cocaine: 0.88

How did Cc1c(NC(=O)CCC(=O)N2CCCCC2)c(=O)n(-c2ccccc2)n1C do in these assays?
D1 allo mod: 0.12; HEK293 NFkB inh: 15; hDAT+cocaine: 0.96; Ec RNAP inh: 5; AP complement: -1

How did CCN(CC(=O)Nc1ccc2c(c1)CCC2)Cc1nc2ccccc2c(=O)[nH]1 do in these assays?
HEK293 NFkB inh: 15; hDAT+cocaine: 1.5; Ec RNAP inh: 1; AP complement: 13

What do the screens show for `COC(=O)c1sccc1NC(=O)Nc1ccc(Cl)c(Cl)c1`?
hDAT+cocaine: -7.9*

What do the screens show for `Oc1ccc2[nH]cnc2c1CN1CCCCC1`?
D1 allo mod: -0.11; HEK293 NFkB inh: 14; hDAT+cocaine: 1.3; Ec RNAP inh: 11; AP complement: 11

Results for O=C(Nc1cccnc1)c1ccccc1F ?
D1 allo mod: -0.13; HEK293 NFkB inh: 10; hDAT+cocaine: 0.35; Ec RNAP inh: 11; AP complement: 3

How did CCOC(=O)Cc1csc(SCC(=O)c2c(N)n(CC(C)C)c(=O)n(C)c2=O)n1 do in these assays?
D1 allo mod: -3.9*; HEK293 NFkB inh: 21; hDAT+cocaine: -0.76; Ec RNAP inh: 8; AP complement: 1

Results for CC(=O)c1c(C)[nH]c(C(=O)OCC(=O)N2CCc3ccccc32)c1C ?
hDAT+cocaine: -2.6*

Results for COc1ccc(-n2ncc3c(NCC(C)C)ncnc32)cc1 ?
D1 allo mod: -4.2*; HEK293 NFkB inh: -52; hDAT+cocaine: 0.49; Ec RNAP inh: 2; AP complement: 11

What do the screens show for `O=C(O)c1cn(-c2ccccc2)nc1-c1cccnc1`?
D1 allo mod: 0.17; HEK293 NFkB inh: 10; hDAT+cocaine: 0.41; Ec RNAP inh: 6; AP complement: 2

Results for CC1=CCC2(CO)COC(c3ccccc3O)C1C2 (stereo unspecified) ?
D1 allo mod: -4.2; HEK293 NFkB inh: 2; hDAT+cocaine: 0.13; Ec RNAP inh: 2; AP complement: -1

Results for CN1C(=S)SC(/[N+]([O-])=C\c2ccco2)C1(C)C (stereo unspecified) ?
D1 allo mod: -5.8*; HEK293 NFkB inh: 9; hDAT+cocaine: 0.4; Ec RNAP inh: 9; AP complement: -8

What do the screens show for `CCn1c(SCC(=O)O)nc2sc3c(c2c1=O)CCC3`?
D1 allo mod: 0.87; hDAT+cocaine: 0.25; Ec RNAP inh: 6

What do the screens show for `COCCCn1c(Cc2csc(Nc3ccc(F)cc3)n2)nnc1SCC(N)=O`?
hDAT+cocaine: -0.0063

What do the screens show for `COc1ccccc1N1CCN(CC(O)c2ccc3cc[nH]c3c2)CC1` (stereo unspecified)?
D1 allo mod: -2.6*; HEK293 NFkB inh: 14; hDAT+cocaine: -1.2; Ec RNAP inh: 10; AP complement: 0

What do the screens show for `COc1ccc(NC(=O)Cn2cccc2)cc1Cl`?
D1 allo mod: 0.53; HEK293 NFkB inh: 5; hDAT+cocaine: 0.22; Ec RNAP inh: 8; AP complement: 10

How did CCOc1ccc(C2CC(c3cccc(OC)c3)n3nc(N)nc3N2)cc1 (stereo unspecified) do in these assays?
D1 allo mod: 1.8; HEK293 NFkB inh: 4; hDAT+cocaine: 1.1; Ec RNAP inh: 3; AP complement: 24

How did COc1ccc(-c2nnn(CC(=O)N(CC(=O)NC3CCCC3)c3cccc(C)c3)n2)cc1OC do in these assays?
D1 allo mod: 0.56; HEK293 NFkB inh: 2; hDAT+cocaine: 2.8*; Ec RNAP inh: 5; AP complement: 14

Results for O=C(NC1CCCC1)c1cnn2c(C(F)(F)F)cc(-c3ccco3)nc12 ?
D1 allo mod: 3.5; HEK293 NFkB inh: 22; hDAT+cocaine: 0.16; Ec RNAP inh: 5; AP complement: 7

What do the screens show for `COc1ccc(COC[C@H](C)[C@H](O)[C@@H](C)[C@H]2OC(=O)[C@@H]2C)cc1`?
hDAT+cocaine: 0.14

Results for CCOc1ccccc1COC(=O)c1cccc(-n2cnnn2)c1 ?
D1 allo mod: 10*; HEK293 NFkB inh: 13; hDAT+cocaine: -0.96; AP complement: 21

How did CC1=CC(C)(C)Nc2ccc(OC(=O)c3ccco3)cc21 do in these assays?
D1 allo mod: -0.11; HEK293 NFkB inh: 45*; hDAT+cocaine: -1.1; Ec RNAP inh: -5; AP complement: -6

How did CCOc1ccc2nc(SCC(=O)N3CCN(C(=O)c4ccco4)CC3)sc2c1 do in these assays?
hDAT+cocaine: -1.7*

How did CCCCOC(=O)c1[nH]c2c(c1C)C(=O)CC(c1cc(OC)c(OC)c(OC)c1)C2 (stereo unspecified) do in these assays?
D1 allo mod: -3.4*; HEK293 NFkB inh: 27; hDAT+cocaine: 1.2; Ec RNAP inh: 8; AP complement: 5

What do the screens show for `COc1ccccc1N1CCN(Cc2cccc(OC)c2OC)CC1`?
D1 allo mod: -5.3; HEK293 NFkB inh: 12; hDAT+cocaine: -0.25; Ec RNAP inh: 3; AP complement: 8

What do the screens show for `CC1(c2nnc(-c3ccc(Cl)cc3)o2)CC(c2cccnc2)=NO1` (stereo unspecified)?
hDAT+cocaine: -0.82

How did COc1ccc(OC)c(NC(=O)CSc2nnc(-c3ccco3)n2-c2ccccc2)c1 do in these assays?
HEK293 NFkB inh: 18; hDAT+cocaine: -0.33; Ec RNAP inh: 9; AP complement: 3

Results for COc1cc(OC)cc(C(=O)Nc2ccccc2C(=O)N2CCCC2)c1 ?
hDAT+cocaine: 0.31

Results for N#Cc1cc(-c2ccc(Cl)cc2)cnc1Sc1ccc(F)cc1 ?
hDAT+cocaine: 0.85

How did COCCNC(=O)C1c2ccccc2C(=O)N(CCOC)C1c1ccc(F)cc1 (stereo unspecified) do in these assays?
D1 allo mod: -0.37; HEK293 NFkB inh: 10; hDAT+cocaine: -7.6*; Ec RNAP inh: 1; AP complement: -1

How did COc1cc(C(=O)OCC(=O)Nc2c(F)c(F)c(F)c(F)c2F)cc(OC)c1OC do in these assays?
D1 allo mod: 1.2; HEK293 NFkB inh: 14; hDAT+cocaine: 3.7*; Ec RNAP inh: 6; AP complement: 29

Results for COc1cc(OC)c(OC)cc1CN1CCN(c2ccccc2OC)CC1 ?
D1 allo mod: -3.7*; HEK293 NFkB inh: 0; hDAT+cocaine: -1.4; Ec RNAP inh: 4; AP complement: 2
